Test results published in PMC7350150 (Neoplasia (New York, N.Y.), 2020).
“Also recorded” adds a separate entry of the source.

Tests used:
[1] = test system: intracellular PAR levels in HeLa cells; test: Inhibition of H2O2-induced PAR synthesis; assay type: cell-based; conditions: Homo sapiens, 18 h, read-out: IC50 of intracellular PARP activity
[2] = test system: intracellular PARP activity in H2O2-treated SF-295 cells; test: Inhibition of H2O2-induced PAR synthesis; assay type: cell-based; conditions: Homo sapiens, SF-295, read-out: IC50 of intracellular PARP activity
In short: (§1)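 Cells seeded at 5000/well in DMEM with 10% FBS. After 4 h, test compound added as eight serial dilutions (0.02–200 nM final) in 0.1% DMSO for 18 h. DNA damage induced with 200 μM H₂O₂ at 37 °C for 5 min. Cells fixed in ice-cold methanol at −20 °C and stained overnight at 4 °C with anti-PAR mAb, Alexa 488 secondary and DAPI. Nuclear PAR intensity imaged; IC50 taken from residual activity.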

[3] = test system: intracellular PARP activity in H2O2-treated GL261 cells; test: Inhibition of H2O2-induced PAR synthesis; assay type: cell-based, murine; conditions: Mus musculus, GL261, read-out: IC50 of intracellular PARP activity
In short: as §1

[4] = PK study in healthy mice; assay type: in vivo, Mouse
In short: (§2)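 Healthy animals given a single dose. Mouse: 10 mg/kg p.o. or 1 mg/kg i.v. Rat: 5 mg/kg p.o. or 2 mg/kg i.v. Dog: 2 mg/kg p.o. or 1 mg/kg i.v. Plasma deproteinised with acetonitrile containing internal standard and centrifuged at 14,000 rpm for 8 min. Drug measured by LC–MS/MS. Dosing solutions analysed to confirm the actual dose given.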

[5] = PK study in rat; assay type: in vivo
In short: as §2

[6] = PK study in dog; assay type: in vivo
In short: as §2

[7] = Brain penetration of PARP inhibitors in mice; assay type: in vivo, male C57 mice; conditions: for Kp: po, AUC1-4h
[8] = QWBA tissue distribution of [14C] pamiparib; assay type: in vivo, Long-Evans rats; conditions: rats, single oral 5 mg/kg, 24 h post treatment
[9] = Brain penetration after intravenous administration, Kpuu; assay type: in vivo, SD rats; conditions: male, Sprague-Dawley, rat, brain and plasma (unbound), 1 mg/kg
[10] = target: Human BCRP (Homo sapiens, UniProt Q9UNQ0); test: ATP-dependent uptake activity, BCRP substrate test; assay type: in vitro ADME; conditions: 0.5 μM to 30 μM; uptake ratio ≥ 2-fold is positive
Chain of Human BCRP (Q9UNQ0 whole entry): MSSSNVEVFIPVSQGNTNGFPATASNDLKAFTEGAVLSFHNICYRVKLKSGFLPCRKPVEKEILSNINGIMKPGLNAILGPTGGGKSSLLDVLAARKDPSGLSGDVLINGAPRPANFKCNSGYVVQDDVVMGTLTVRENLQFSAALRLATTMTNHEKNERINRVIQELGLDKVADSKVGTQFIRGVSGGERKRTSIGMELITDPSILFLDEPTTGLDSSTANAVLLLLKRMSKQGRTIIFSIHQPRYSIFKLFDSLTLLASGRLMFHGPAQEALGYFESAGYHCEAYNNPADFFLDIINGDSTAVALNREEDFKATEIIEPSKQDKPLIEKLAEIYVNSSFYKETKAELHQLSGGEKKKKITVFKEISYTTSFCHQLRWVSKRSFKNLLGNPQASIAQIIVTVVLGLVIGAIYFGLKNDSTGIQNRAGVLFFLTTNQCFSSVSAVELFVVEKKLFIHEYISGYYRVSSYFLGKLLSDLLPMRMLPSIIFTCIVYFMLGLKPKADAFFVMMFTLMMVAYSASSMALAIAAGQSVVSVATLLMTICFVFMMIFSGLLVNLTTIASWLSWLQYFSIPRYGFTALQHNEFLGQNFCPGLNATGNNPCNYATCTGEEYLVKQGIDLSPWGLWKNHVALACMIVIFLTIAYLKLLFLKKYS

[11] = target: P-gp (Homo sapiens, UniProt P08183); test: P-gp efflux activity in MDCKII-MDR1 cell monolayer; assay type: in vitro ADME; conditions: 1 µM and 10 µM; ER > 2 and decrease to < 50% with inhibitor suggests substrate
Chain of P-gp (P08183 whole entry): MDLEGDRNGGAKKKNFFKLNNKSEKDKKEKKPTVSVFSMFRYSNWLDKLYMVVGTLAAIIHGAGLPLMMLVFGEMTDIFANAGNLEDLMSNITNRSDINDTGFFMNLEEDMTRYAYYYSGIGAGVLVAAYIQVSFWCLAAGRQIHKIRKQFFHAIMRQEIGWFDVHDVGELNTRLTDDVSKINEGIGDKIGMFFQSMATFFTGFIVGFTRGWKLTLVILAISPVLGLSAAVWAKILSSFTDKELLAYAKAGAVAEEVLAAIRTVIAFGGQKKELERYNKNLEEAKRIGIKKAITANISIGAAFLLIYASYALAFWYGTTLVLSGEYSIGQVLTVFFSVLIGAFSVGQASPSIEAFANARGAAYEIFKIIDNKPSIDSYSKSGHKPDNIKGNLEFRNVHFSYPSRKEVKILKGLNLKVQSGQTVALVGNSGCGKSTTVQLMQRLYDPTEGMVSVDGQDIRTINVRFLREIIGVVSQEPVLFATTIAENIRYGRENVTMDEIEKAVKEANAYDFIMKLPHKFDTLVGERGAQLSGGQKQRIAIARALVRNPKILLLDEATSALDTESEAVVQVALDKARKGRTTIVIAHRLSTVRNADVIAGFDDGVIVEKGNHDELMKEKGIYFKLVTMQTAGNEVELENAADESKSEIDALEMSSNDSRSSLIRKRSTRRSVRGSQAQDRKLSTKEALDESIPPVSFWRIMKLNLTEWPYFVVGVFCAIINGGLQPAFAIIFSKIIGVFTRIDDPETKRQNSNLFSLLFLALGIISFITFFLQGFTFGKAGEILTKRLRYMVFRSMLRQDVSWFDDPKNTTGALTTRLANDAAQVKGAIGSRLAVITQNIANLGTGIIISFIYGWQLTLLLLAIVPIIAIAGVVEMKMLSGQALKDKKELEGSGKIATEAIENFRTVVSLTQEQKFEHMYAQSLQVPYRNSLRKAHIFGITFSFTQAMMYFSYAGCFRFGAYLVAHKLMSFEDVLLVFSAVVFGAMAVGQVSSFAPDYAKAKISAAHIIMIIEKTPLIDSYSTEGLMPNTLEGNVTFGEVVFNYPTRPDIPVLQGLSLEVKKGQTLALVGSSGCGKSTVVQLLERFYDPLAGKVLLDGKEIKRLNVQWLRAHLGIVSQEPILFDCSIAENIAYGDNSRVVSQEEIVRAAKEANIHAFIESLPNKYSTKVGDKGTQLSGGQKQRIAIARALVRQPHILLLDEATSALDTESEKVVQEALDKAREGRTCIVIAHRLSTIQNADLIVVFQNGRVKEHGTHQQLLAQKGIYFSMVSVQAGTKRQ

[12] = test system: MDA-MB-436 breast cancer xenograft; test: MDA-MB-436 breast cancer xenograft efficacy; assay type: in vivo, BALB/c nude mice; conditions: for tumor relapse at day 89: two months after treatment terminated
In short: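 MDA-MB-436 cells at 2.5 × 10⁷ cells/mL in 1:1 PBS/Matrigel, implanted subcutaneously in the right front flank of 6–8-week female BALB/c nude mice. At ~130 mm³, mice stratified into six groups of nine. Oral BID dosing for 28 days: vehicle (0.5% methylcellulose), test compound from 1.6 mg/kg, or a comparator PARP inhibitor at 25 or 50 mg/kg. Tumours followed to day 89.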

[13] = PK/PD in MDA-MB-436 xenograft; assay type: in vivo, mice; conditions: BALB/c nude, mouse, tumor, oral, 5.45 mg/kg
[14] = test system: PARylation in MDA-MB-436 xenograft tumors; test: PK/PD in MDA-MB-436 xenograft; assay type: in vivo, mice; conditions: single dose 5.45, first 12 h
[15] = test system: intracranial H209 xenograft; test: Intracranial H209 xenograft survival; assay type: in vivo, BALB/c nude mice; conditions: pamiparib 3 mg/kg BID day 1–21, 29–49; TMZ 50 mg/kg; combination TMZ 50 mg/kg plus pamiparib 0.75 mg/kg BID
[16] = test system: PARylation in brain tumors, intracranial H209 xenograft; test: Brain penetration and PD in intracranial H209 xenograft; assay type: in vivo, mice; conditions: single dose 3 mg/kg p.o., 4 h after treatment
[17] = test system: GL261 syngeneic intracranial glioma; test: GL261 syngeneic intracranial glioma model survival; assay type: in vivo, Mice; conditions: single agent 9 mpk
[18] = test system: SNB-19; test: Pamiparib and TMZ combination, anti-proliferation; assay type: cell-based; conditions: Homo sapiens, SNB-19, read-out: EC50 of TMZ single agent
[19] = test system: SF-295; test: Pamiparib and TMZ combination, anti-proliferation; assay type: cell-based; conditions: Homo sapiens, SF-295, read-out: EC50 of TMZ single agent
[20] = test system: T98G; test: Pamiparib and TMZ combination, anti-proliferation; assay type: cell-based; conditions: Homo sapiens, read-out: EC50 of TMZ single agent
[21] = test system: SF-539; test: Pamiparib and TMZ combination, anti-proliferation; assay type: cell-based; conditions: Homo sapiens, SF-539, read-out: EC50 of TMZ single agent
[22] = test system: U-118MG; test: Pamiparib and TMZ combination, anti-proliferation; assay type: cell-based; conditions: Homo sapiens, read-out: EC50 of TMZ single agent
[23] = test system: U251; test: Pamiparib and TMZ combination, anti-proliferation; assay type: cell-based; conditions: Homo sapiens, U-251, read-out: EC50 of TMZ single agent
[24] = test system: LN-229; test: Pamiparib and TMZ combination, anti-proliferation; assay type: cell-based; conditions: Homo sapiens, LN-229, read-out: EC50 of TMZ single agent
[25] = test system: U87-MG; test: Pamiparib and TMZ combination, anti-proliferation; assay type: cell-based; conditions: Homo sapiens, U-87 MG, read-out: EC50 of TMZ single agent
[26] = test system: NCI-H2227; test: Pamiparib and TMZ combination, anti-proliferation; assay type: cell-based; conditions: read-out: EC50 of TMZ single agent
[27] = test system: DMS153; test: Pamiparib and TMZ combination, anti-proliferation; assay type: cell-based; conditions: Homo sapiens, DMS-153, read-out: EC50 of TMZ single agent
[28] = test system: NCI-H1048; test: Pamiparib and TMZ combination, anti-proliferation; assay type: cell-based; conditions: Homo sapiens, NCI-H1048, read-out: EC50 of TMZ single agent
[29] = test system: NCI-H209; test: Pamiparib and TMZ combination, anti-proliferation; assay type: cell-based; conditions: Homo sapiens, NCI-H209, read-out: EC50 of TMZ single agent
[30] = test system: NCI-H1436; test: Pamiparib and TMZ combination, anti-proliferation; assay type: cell-based; conditions: Homo sapiens, NCI-H1436, read-out: EC50 of TMZ single agent
[31] = test system: NCI-H2286; test: Pamiparib and TMZ combination, anti-proliferation; assay type: cell-based; conditions: Homo sapiens, NCI-H2286, read-out: EC50 of TMZ single agent
[32] = test system: NCI-H69; test: Pamiparib and TMZ combination, anti-proliferation; assay type: cell-based; conditions: Homo sapiens, NCI-H69, read-out: EC50 of TMZ single agent
[33] = test system: intracranial H209-TR xenografts; test: Intracranial H209-TR xenograft survival; assay type: in vivo, BALB/c nude mice; conditions: same treatment schedule as intracranial H209
[34] = mouse, plasma, intravenous, 1 mg/kg
[35] = Rat, 5 mg/kg p.o. or 2 mg/kg i.v.
[36] = male, C57, mouse, brain and plasma, Brain/Plasma, single p.o. dose: Pamiparib 10, Talazoparib 3, Olaparib 50, Niraparib 50 mg/kg
[37] = single p.o. dose: Pamiparib 10, Talazoparib 3, Olaparib 50, Niraparib 50 mg/kg

`C[C@]12CCCN1CC1=NNC(=O)c3cc(F)cc4[nH]c2c1c34` [Pamiparib] showed an IC50 [1] of 0.00024 µM, an IC50 [2] of 0.00017 µM and an IC50 [3] of 0.00025 µM. For the same compound, the “AUC 0-inf/Dose” value ([4]; Mouse, 10 mg/kg p.o. or 1 mg/kg i.v.) was 552 ± 194 ng.h/mL per mg/kg, the half-life ([4]; mouse, plasma) was 3.2 ± 0.5 h and the Vd [4, 34] was 5.7 ± 0.5 L/kg. For the same compound, the clearance [4, 34] was 29.9 ± 2.4 mL/min/kg, the bioavailability ([4]; mouse, plasma, oral) was 99 ± 35% and the “AUC 0-inf/Dose” value [5, 35] was 694 ± 124 ng.h/mL per mg/kg. It also gave a clearance [5, 35] of 22.7 ± 2.8 mL/min/kg, a half-life ([5]; rat, plasma) of 5.5 ± 0.8 h and a Vd ([5]; rat, plasma, intravenous, 2 mg/kg) of 6.9 ± 0.7 L/kg. For the same compound, the bioavailability ([5]; rat, plasma, oral) was 94 ± 17%, the “AUC 0-inf/Dose” value ([6]; Dog, 2 mg/kg p.o. or 1 mg/kg i.v.) was 800 ± 95 ng.h/mL per mg/kg and the half-life ([6]; dog, plasma) was 3.6 ± 1.9 h. The Vd ([6]; dog, plasma, intravenous, 1 mg/kg) was 2.1 ± 0.2 L/kg, the bioavailability ([6]; dog, plasma, oral) was 73 ± 4% and the “drug concentration in brain” value ([7]; maintained for 4 h post treatment) was > 100 ng/g. For the same compound, the Kp [7, 36] was 0.18, the “AUC1-4h, Brain” value [7, 37] was 820 ng·h/g and the “drug concentration in the brain as share of the detected plasma level” value [8] was “approximately 20%”. For the same compound, the Kp [9] was 0.158, the BCRP substrate assessment [10] was “not a substrate of P-gp or BCRP” and the P-gp substrate assessment [11] was “not a substrate of P-gp or BCRP”. For the same compound, the objective responses ([12]; day 29, lowest dose 1.6 mg/kg BID) was 100%, the “objective responses (PR plus CR)” value ([12]; day 29, pamiparib oral, BID for 28 days, doses from 1.6 mg/kg) was 100% and the “tumor relapse at day 89” value ([12]; pamiparib lowest dose 1.6 mg/kg) was “tumor relapse was observed”. The concentration at 4 h [13] was ~800 nM, the intra-tumor concentration [14] was > 0.5 µmol/kg and the median survival [15] was 26.5 days. The “inhibition of PARylation in brain tumors” value [16] was “complete inhibition of PARylation; also recorded: completely inhibited” and the median survival [17] was 21 days.

For `Cn1ncnc1[C@H]1c2n[nH]c(=O)c3cc(F)cc(c23)N[C@@H]1c1ccc(F)cc1` [Talazoparib, talazoparib], the “AUC1-4h, Brain” value [7, 37] was 85 ng·h/g.

In the case of `NC(=O)c1cccc2cn(-c3ccc([C@@H]4CCCNC4)cc3)nc12` [Niraparib, niraparib], the Kp at 1 h ([7]; male, C57, mouse, brain and plasma, oral, Brain/Plasma, concentration, 1 h, single p.o. dose: Pamiparib 10, Talazoparib 3, Olaparib 50, Niraparib 50 mg/kg) is reported as 0.06, the Kp at 2 h ([7]; male, C57, mouse, brain and plasma, oral, Brain/Plasma, concentration, 2 h, single p.o. dose: Pamiparib 10, Talazoparib 3, Olaparib 50, Niraparib 50 mg/kg) is reported as 0.08 and the Kp at 4 h ([7]; male, C57, mouse, brain and plasma, oral, Brain/Plasma, concentration, 4 h, single p.o. dose: Pamiparib 10, Talazoparib 3, Olaparib 50, Niraparib 50 mg/kg) is reported as 0.14. For the same compound, the Kp [7, 36] was 0.09 and the “AUC1-4h, Brain” value [7, 37] was 1849 ng·h/g.

For `O=C(c1cc(Cc2n[nH]c(=O)c3ccccc23)ccc1F)N1CCN(C(=O)C2CC2)CC1` [Olaparib, olaparib, reference compound], the “AUC1-4h, Brain” value [7, 37] was 56 ng·h/g, the objective responses ([12]; olaparib high-dose group (50 mg/kg, BID)) was 100% and the “tumor relapse at day 89” value ([12]; olaparib 25 mg/kg BID) was “tumor relapse was observed”.

In the case of `Cn1nnc2c(C(N)=O)ncn2c1=O` [TMZ, Temozolomide], the EC50 [18] is reported as > 300 µM, the EC50 [19] is reported as > 300 µM and the EC50 [20] is reported as > 300 µM. The EC50 [21] was 80 µM, the EC50 [22] was > 300 µM and the EC50 [23] was 32 µM. The EC50 [24] was > 300 µM, the EC50 [25] was > 300 µM and the EC50 [26] was 576 µM. It also gave an EC50 [27] of 60 µM, an EC50 [28] of 153 µM and an EC50 [29] of 63 µM. The EC50 [30] was > 300 µM, the EC50 [31] was 182 µM and the EC50 [32] was 15 µM. The median survival [15] was 75 days and the median survival [33] was 24 days.
